Laboratory results as given in ChEMBL document CHEMBL1154855 (Eur J Med Chem, 2010).

What was measured:
[1] = Cytotoxicity against Feline coronavirus infected cat CRFK cells by trypan blue exclusion method; type: cell-based, Felis catus; settings: crfk
Method in brief: (§1)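 Uninfected confluent cultures were run in parallel with the infected cultures. Medium was replaced by 1 ml maintenance medium with serial compound concentrations; cell controls received no compound. Cultures were incubated at 37 °C. After 2 and 7 days, compound was withdrawn and viability was determined by trypan blue exclusion.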

Human alphaherpesvirus 2 = assay: Antiviral activity against Herpes simplex virus 2 G infected in HEL cells assessed as protection from virus-induced cytopathogenicity after 2 to 3 days by MTT assay; type: functional, organism-based; settings: Human alphaherpesvirus 2, strain G
Coxsackievirus B4 [2] = assay: Antiviral activity against Human coxsackievirus B4 infected in african green monkey Vero cells assessed as protection from virus-induced cytopathogenicity after 2 days by MTT assay; type: functional, organism-based; settings: Enterovirus B, 48 h
[3] = Cytotoxicity against Feline herpesvirus infected cat CRFK cells by trypan blue exclusion method; type: cell-based, Felis catus; settings: crfk; method in brief: as §1
HEL [4] = assay: (§2) Cytotoxicity against Vaccinia virus infected HEL cells by trypan blue exclusion method; type: cell-based; settings: human, hel; method in brief: as §1
Human alphaherpesvirus 1 [5] = assay: Antiviral activity against acyclovir-sensitive Herpes simplex virus 1 KOS infected in HEL cells assessed as protection from virus-induced cytopathogenicity after 2 to 3 days by MTT assay; type: functional, organism-based; settings: Human alphaherpesvirus 1, KOS
Sindbis virus = assay: Antiviral activity against Sindbis virus infected in african green monkey Vero cells assessed as protection from virus-induced cytopathogenicity after 2 to 3 days by MTT assay; type: functional, organism-based
[6] = test system: Human immunodeficiency virus 1; assay: Antiviral activity against HIV1 3B-infected in human MT4 cells assessed as protection from virus-induced cytopathogenicity after 5 days by MTT assay; type: functional, organism-based; settings: Human immunodeficiency virus 1, 3B, MT4, 120 h
Method in brief: (§3)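 MT-4 cells at 3 × 10^4 per well were infected with HIV (IIIB or ROD) at 50% cell culture infective doses. Graded compound concentrations were added immediately after infection. Plates were incubated for 5 days at 37 °C and viable cells were counted by MTT.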

HEL [7] = assay: (§4) Cytotoxicity against Herpes simplex virus 1 KOS infected HEL cells by trypan blue exclusion method; type: cell-based; settings: human, hel; method in brief: as §1
HEL [8] = assay: Cytotoxicity against acyclovir-sensitive Herpes simplex virus 1 KOS infected HEL cells by trypan blue exclusion method; type: cell-based; settings: human; method in brief: as §1
MDCK [9] = assay: Cytotoxicity against Influenza A virus subtype H3N2 infected MDCK cells by trypan blue exclusion method; type: cell-based, Canis lupus familiaris; settings: dog
Vero [10] = assay: (§5) Cytotoxicity against Human coxsackievirus B4 infected african green monkey Vero cells by trypan blue exclusion method; type: cell-based; settings: chlorocebus sabaeus, vero; method in brief: as §1
MDCK [11] = assay: Cytotoxicity against Influenza A virus subtype H1N1 infected MDCK cells by trypan blue exclusion method; type: cell-based, Canis lupus familiaris; settings: dog
Influenza B virus = assay: Antiviral activity against Influenza B virus infected in MDCK cells assessed as protection from virus-induced cytopathogenicity after 6 to 7 days by MTT assay; type: functional, organism-based
HeLa [12] = assay: (§6) Cytotoxicity against Human coxsackievirus B4 infected human HeLa cells by trypan blue exclusion method; type: cell-based; settings: hela; method in brief: as §1
[13] = test system: Vesicular stomatitis virus; assay: Antiviral activity against VSV infected in human HeLa cells assessed as protection from virus-induced cytopathogenicity after 1 to 2 days by MTT assay; type: functional, organism-based
Punta Toro virus = assay: Antiviral activity against Punta Toro virus infected in african green monkey Vero cells assessed as protection from virus-induced cytopathogenicity by MTT assay; type: functional, organism-based
Influenza A virus [14] = assay: Antiviral activity against Influenza A virus H1N1 infected in MDCK cells assessed as protection from virus-induced cytopathogenicity after 6 to 7 days by MTT assay; type: functional, organism-based
[15] = Cytotoxicity against HIV1 3B-infected human MT4 cells by MTT assay; type: cell-based; settings: MT4 cells infected with HIV-1 3B
Method in brief: (§7)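 MT-4 cells (3 × 10^4 per well) were cultured in microdilution trays with various concentrations of compound, then incubated 5 days at 37 °C, and viable cell number was read by MTT.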

[16] = test system: Respiratory syncytial virus; assay: Antiviral activity against Respiratory syncytial virus infected in human HeLa cells assessed as protection from virus-induced cytopathogenicity after 4 days by MTT assay; type: functional, organism-based; settings: 96 h
HEL [17] = assay: (§8) Cytotoxicity against Herpes simplex virus 2 G infected HEL cells by trypan blue exclusion method; type: cell-based; settings: human, hel; method in brief: as §1
HEL [18] = assay: (§9) Cytotoxicity against VSV infected HEL cells by trypan blue exclusion method; type: cell-based; settings: human, hel; method in brief: as §1
Influenza A virus [19] = assay: Antiviral activity against Influenza A virus H3N2 infected in MDCK cells assessed as protection from virus-induced cytopathogenicity after 6 to 7 days by MTT assay; type: functional, organism-based
Vero [20] = assay: (§10) Cytotoxicity against PIV 3 infected african green monkey Vero cells by trypan blue exclusion method; type: cell-based; settings: chlorocebus sabaeus, vero; method in brief: as §1
[21] = test system: Vesicular stomatitis virus; assay: Antiviral activity against VSV infected in HEL cells assessed as protection from virus-induced cytopathogenicity after 1 to 2 days by MTT assay; type: functional, organism-based
Human respirovirus 3 = assay: Antiviral activity against PIV 3 infected in african green monkey Vero cells assessed as protection from virus-induced cytopathogenicity after 6 to 7 days by MTT assay; type: functional, organism-based; settings: Human respirovirus 3, Vero
Vero [22] = assay: (§11) Cytotoxicity against Sindbis virus infected african green monkey Vero cells by trypan blue exclusion method; type: cell-based; settings: chlorocebus sabaeus, vero; method in brief: as §1
HeLa [23] = assay: (§12) Cytotoxicity against Respiratory syncytial virus infected human HeLa cells by trypan blue exclusion method; type: cell-based; settings: hela; method in brief: as §1
HeLa [24] = assay: (§13) Cytotoxicity against VSV infected human HeLa cells by trypan blue exclusion method; type: cell-based; settings: hela; method in brief: as §1
MDCK [25] = assay: Cytotoxicity against Influenza B virus infected MDCK cells by trypan blue exclusion method; type: cell-based, Canis lupus familiaris; settings: dog
Felid alphaherpesvirus 1 = assay: Antiviral activity against Feline herpesvirus infected in cat CRFK cells assessed as protection from virus-induced cytopathogenicity by MTT assay; type: functional, organism-based; settings: Felid alphaherpesvirus 1, CRFK
Human alphaherpesvirus 1 [26] = assay: Antiviral activity against Herpes simplex virus 1 KOS infected in HEL cells assessed as protection from virus-induced cytopathogenicity after 2 to 3 days by MTT assay; type: functional, organism-based; settings: Human alphaherpesvirus 1, KOS
[27] = test system: Mammalian orthoreovirus 1; assay: Antiviral activity against Reovirus 1 infected in african green monkey Vero cells assessed as protection from virus-induced cytopathogenicity after 6 to 7 days by MTT assay; type: functional, organism-based; settings: Mammalian orthoreovirus 1, Vero
Coxsackievirus B4 [28] = assay: Antiviral activity against Human coxsackievirus B4 infected in human HeLa cells assessed as protection from virus-induced cytopathogenicity after 2 days by MTT assay; type: functional, organism-based; settings: Enterovirus B, 48 h
Vero [29] = assay: (§14) Cytotoxicity against Punta Toro virus infected african green monkey Vero cells by trypan blue exclusion method; type: cell-based; settings: chlorocebus sabaeus, vero; method in brief: as §1
[30] = test system: Human immunodeficiency virus 2; assay: Antiviral activity against HIV2 ROD infected in human MT4 cells assessed as protection from virus-induced cytopathogenicity after 5 days by MTT assay; type: functional, organism-based; settings: Human immunodeficiency virus 2, ISOLATE ROD, MT4, 120 h; method in brief: as §3
Vero [31] = assay: (§15) Cytotoxicity against Reovirus 1 infected african green monkey Vero cells by trypan blue exclusion method; type: cell-based; settings: chlorocebus sabaeus, vero; method in brief: as §1
Feline coronavirus = assay: Antiviral activity against Feline coronavirus infected in cat CRFK cells assessed as protection from virus-induced cytopathogenicity by MTT assay; type: functional, organism-based; settings: Alphacoronavirus 1, CRFK
[32] = Cytotoxicity against HIV2 ROD infected human MT4 cells by MTT assay; type: cell-based; settings: MT4 cells infected with HIV-2 ROD; method in brief: as §7
[33] = Selectivity index, ratio of CC50 for HIV2 ROD infected human MT4 cells to IC50 for […] ROD; type: functional
[34] = as §2; type: cell-based; settings: human, HEL cells infected with vaccinia virus; method in brief: as §1
[35] = as §4; type: cell-based; settings: human, HEL cells infected with herpes simplex virus 1 KOS; method in brief: as §1
[36] = as §5; type: cell-based; settings: chlorocebus sabaeus, Vero cells infected with human coxsackievirus B4; method in brief: as §1
[37] = as §6; type: cell-based; settings: HeLa cells infected with human coxsackievirus B4; method in brief: as §1
[38] = as §8; type: cell-based; settings: human, HEL cells infected with herpes simplex virus 2 G; method in brief: as §1
[39] = as §9; type: cell-based; settings: human, HEL cells infected with VSV; method in brief: as §1
[40] = as §10; type: cell-based; settings: chlorocebus sabaeus, Vero cells infected with PIV 3; method in brief: as §1
[41] = as §11; type: cell-based; settings: chlorocebus sabaeus, Vero cells infected with Sindbis virus; method in brief: as §1
[42] = as §12; type: cell-based; settings: HeLa cells infected with respiratory syncytial virus; method in brief: as §1
[43] = as §13; type: cell-based; settings: HeLa cells infected with VSV; method in brief: as §1
[44] = as §14; type: cell-based; settings: chlorocebus sabaeus, Vero cells infected with Punta Toro virus; method in brief: as §1
[45] = as §15; type: cell-based; settings: chlorocebus sabaeus, Vero cells infected with reovirus 1; method in brief: as §1

COc1cc(/C=C/C(=O)CC(=O)/C=C/c2ccc(OCCOC(=O)CCC(NC(=O)c3ccc(NCc4cnc5nc(N)[nH]c(=O)c5n4)cc3)C(=O)O)c(OC)c2)ccc1O (configuration not stated)
CC50 [1]: > 119 nM
EC50 (Human alphaherpesvirus 2): > 119 nM
EC50 (Coxsackievirus B4 [2]): > 119 nM
CC50 [3]: > 119 nM
CC50 (HEL [4]): > 119 nM
EC50 (Human alphaherpesvirus 1 [5]): > 119 nM
EC50 (Sindbis virus): > 119 nM
IC50 [6]: 63 nM
CC50 (HEL [7]): > 119 nM
CC50 (HEL [8]): > 119 nM
CC50 (MDCK [9]): > 119 nM
CC50 (Vero [10]): > 119 nM
CC50 (MDCK [11]): > 119 nM
EC50 (Influenza B virus): > 119 nM
CC50 (HeLa [12]): > 119 nM
EC50 [13]: > 119 nM
EC50 (Punta Toro virus): > 119 nM
EC50 (Influenza A virus [14]): > 119 nM
CC50 [15]: > 63 nM
EC50 [16]: > 119 nM
CC50 (HEL [17]): > 119 nM
CC50 (HEL [18]): > 119 nM
EC50 (Influenza A virus [19]): > 119 nM
CC50 (Vero [20]): > 119 nM
EC50 [21]: > 119 nM
EC50 (Human respirovirus 3): > 119 nM
CC50 (Vero [22]): > 119 nM
CC50 (HeLa [23]): > 119 nM
CC50 (HeLa [24]): > 119 nM
CC50 (MDCK [25]): > 119 nM
EC50 (Felid alphaherpesvirus 1): 105 nM
EC50 (Human alphaherpesvirus 1 [26]): > 119 nM
EC50 [27]: > 119 nM
EC50 (Coxsackievirus B4 [28]): > 119 nM
CC50 (Vero [29]): > 119 nM
IC50 [30]: 69 nM
CC50 (Vero [31]): > 119 nM
EC50 (Feline coronavirus): 78 nM
CC50 [32]: > 69 nM
Ratio CC50/IC50 [33]: <1

NC(=O)c1ncn([C@@H]2O[C@H](CO)[C@@H](O)[C@H]2O)n1 [RIBAVIRIN]
EC50 (Human alphaherpesvirus 2): 50000 nM
EC50 (Coxsackievirus B4 [2]): > 250000 nM
CC50 [34]: > 250000 nM
EC50 (Human alphaherpesvirus 1 [5]): 125000 nM
EC50 (Sindbis virus): 111000 nM
CC50 [35]: > 250000 nM
CC50 [36]: > 250000 nM
CC50 [37]: > 250000 nM
EC50 (Influenza A virus [14]): 7000 nM
EC50 [16]: 30000 nM
CC50 [38]: > 250000 nM
CC50 [39]: > 250000 nM
CC50 [40]: > 250000 nM
EC50 [21]: > 250000 nM
EC50 (Human respirovirus 3): 95000 nM
CC50 [41]: > 250000 nM
CC50 [42]: > 250000 nM
CC50 [43]: > 250000 nM
EC50 (Human alphaherpesvirus 1 [26]): 10000 nM
EC50 (Coxsackievirus B4 [28]): 30000 nM
CC50 [44]: > 250000 nM
CC50 [45]: > 250000 nM
